# Source: ChEMBL document CHEMBL1124865, “Synthesis and biological evaluation of a series of parenteral 3'-quaternary ammonium cephalosporins” (J Med Chem, 1990)
# Tests used:
# Enterobacter cloacae [1] = experiment: (§1) Antibacterial activity against Enterobacter cloacae 265A; format: functional
# Escherichia coli [2] = experiment: Antibacterial activity against Escherichia coli TEM; format: functional
# Klebsiella pneumoniae [3] = experiment: microbe, parasite or virus in culture; format: functional; details: Klebsiella pneumoniae; read-out: MIC
# Serratia marcescens = experiment: Antibacterial activity against Serratia marcescens SE3; format: functional
# Staphylococcus aureus [4] = experiment: Antibacterial activity against penicillin G resistance Staphylococcus aureus; format: functional
# Enterobacter cloacae [5] = experiment: Antibacterial activity against Enterobacter cloacae EB5; format: functional
# Streptococcus pyogenes [6] = experiment: Antibacterial activity against Streptococcus pyogenes
# Enterococcus faecium = experiment: Antibacterial activity against Enterococcus faecium; format: functional; details: Enterococcus faecium; read-out: MIC
# Escherichia coli [7] = experiment: Antibacterial activity against Escherichia coli EC14; format: functional
# Pseudomonas aeruginosa [8] = experiment: Antibacterial activity against Pseudomonas aeruginosa PS18; format: functional
# Streptococcus pneumoniae = experiment: Antibacterial activity against Streptococcus pneumoniae; format: functional
# Pseudomonas aeruginosa [9] = experiment: Antibacterial activity against Pseudomonas aeruginosa X528; format: functional
# Klebsiella pneumoniae [10] = experiment: Antibacterial activity against Klebsiella pneumoniae X26; format: functional
# Staphylococcus aureus [11] = experiment: Antibacterial activity against penicillin G susceptible Staphylococcus aureus; format: functional
# Bacteria = experiment: as §1
# Monkey = experiment: Percent of dose in Rhesus monkeys urine at the dose of 30 mg/kg.; format: functional, Cercopithecidae
# Outline: (§2)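 Male rhesus monkeys dosed intravenously at 30 mg/kg. Plasma sampled from 0.08–0.1 h up to 6–8 h; urine collected over 0–6/8 and 6/8–24 h. Samples measured by microbiological assay.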
# [12] = Terminal half life in Rhesus […] the dose of 30 mg/kg.; format: ADME, organism-based, Macaca mulatta; design: dose 30 mg/kg; details: rhesus monkey
# Outline: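 Male rhesus monkeys, 4 per compound, given a single intravenous dose of 30 mg/kg. […] Plasma and urine antibiotic levels measured by microbiological assay. Terminal half-life reported in min.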
# Cavia porcellus [13] = organism: Cavia porcellus; experiment: In vitro relative anticholinergic potential in isolated guinea pig trachea; format: functional
# Outline: (§3)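 Guinea pig trachea in Krebs' solution at 37.5 °C, 95% O2/5% CO2, pH 7.4, 2 g resting tension. Cumulative carbachol log dose-response curve (3-fold steps) run before and 30 min after adding antagonist at 1 mM. […] Tukey test on log2 dose ratios.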
# Streptococcus pyogenes [14] = experiment: Antibacterial activity against Streptococcus pyogenes; format: functional
# [15] = In vitro dose required for anticholinergic activity in isolated guinea pig trachea; format: functional
# [16] = Terminal half life in Rhesus monkeys at the dose of 30 mg/kg.; format: ADME, organism-based, Macaca mulatta; design: dose 30 mg/kg; details: rhesus monkey, in vivo; outline: as §2
# Cavia porcellus [17] = organism: Cavia porcellus; experiment: In vitro relative anticholinergic activity in isolated guinea pig trachea; format: functional; details: read-out: pA2 (converted); outline: as §3
# Mus musculus [18] = experiment: (§4) In vivo efficacy against Escherichia coli infected mice treated at 1 hr and 5 hr post infection; format: functional
# Outline: (§5)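 Mice given lethal experimental infections, with treatment at 1 and 5 h postinfection; ED50 expressed as mg/kg × 2.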
# Mus musculus [19] = experiment: (§6) In vivo efficacy against Staphylococcus aureus infected mice treated at 1 hr and 5 hr post infection; format: functional; outline: as §5
# Mus musculus [20] = experiment: (§7) In vivo efficacy against Pseudomonas aeruginosa infected mice treated at 1 hr and 5 hr post infection; format: functional; outline: as §5
# Staphylococcus aureus [21] = experiment: as §6; format: functional; details: Staphylococcus aureus; read-out: ED50
# Canis familiaris [22] = experiment: Percent of dose in dogs urine at the dose of 60 mg/kg.; format: functional, Canis lupus familiaris
# Outline: (§8)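 Overnight-fasted female mongrel dogs with a Foley bladder catheter; bolus into the cephalic vein. Plasma and urine collected before dosing and over 24 h after. Antibacterial activity measured by microbiological assay.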
# Pseudomonas aeruginosa [23] = experiment: as §7; format: functional; details: Pseudomonas aeruginosa; read-out: ED50
# Staphylococcus aureus [24] = experiment: In vivo efficacy against Staphylococcus aureus infections in mice; format: functional; details: Staphylococcus aureus; read-out: MIC
# Escherichia coli [25] = experiment: In vivo efficacy against Escherichia coli infections in mice; format: functional; details: Escherichia coli; read-out: MIC
# Pseudomonas aeruginosa [26] = experiment: In vivo efficacy against Pseudomonas aeruginosa infections in mice; format: functional; details: Pseudomonas aeruginosa; read-out: MIC
# Escherichia coli [27] = experiment: as §4; format: functional; details: Escherichia coli; read-out: ED50
# [28] = Terminal half life in dogs at the dose of 60 mg/kg.; format: ADME, organism-based, Canis lupus familiaris; design: dose 60 mg/kg; details: dog, in vivo; outline: as §8
# [29] = Terminal half life in dogs at the dose of 20 mg/kg.; format: ADME, organism-based, Canis lupus familiaris; design: dose 20 mg/kg; details: dog, in vivo; outline: as §8
# [30] = Terminal half life in dogs at the dose of 10 mg/kg.; format: ADME, organism-based, Canis lupus familiaris; design: dose 10 mg/kg; details: dog, in vivo; outline: as §8
# Enterobacter cloacae [31] = experiment: In vitro relative hydrolysis rate against Enterobacter Ia; format: functional
# Outline: (§9)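 Spectrophotometric hydrolysis at 265 nm, substrate exposed to partially purified cell-free β-lactamase preparations; rate expressed as percentage of the cephaloridine rate.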
# Klebsiella pneumoniae [32] = experiment: In vitro relative hydrolysis rate against Klebsiella IV; format: functional; outline: as §9
# Canis familiaris [33] = experiment: Percent of dose in dogs urine at the dose of 15 mg/kg.; format: functional, Canis lupus familiaris; outline: as §8
# [34] = Terminal half life in dogs at the dose of 15 mg/kg.; format: ADME, organism-based, Canis lupus familiaris; design: dose 15 mg/kg; details: dog, in vivo; outline: as §8
# Escherichia coli [35] = experiment: In vitro relative hydrolysis rate against Escherichia coli IIIa; format: functional; outline: as §9
# Staphylococcus aureus [36] = experiment: In vitro relative hydrolysis rate against Staphylococcus aureus; format: functional; outline: as §9
# [37] = Terminal half life in dogs at the dose of 30 mg/kg.; format: ADME, organism-based, Canis lupus familiaris; design: dose 30 mg/kg; details: dog, in vivo; outline: as §8
# Pseudomonas aeruginosa [38] = experiment: In vitro relative hydrolysis rate against Pseudomonas Id; format: functional; outline: as §9
# Canis familiaris [39] = experiment: Percent of dose in dogs urine at the dose of 30 mg/kg.; format: functional, Canis lupus familiaris; outline: as §8
# [40] = Enterobacter cloacae, read-out: MIC
# [41] = Escherichia coli, read-out: MIC
# [42] = Serratia marcescens, read-out: MIC
# [43] = Staphylococcus aureus, read-out: MIC
# [44] = Pseudomonas aeruginosa, read-out: MIC
# [45] = Streptococcus pneumoniae, read-out: MIC
# [46] = Klebsiella pneumoniae, read-out: MIC
# [47] = Streptococcus pyogenes, read-out: MIC
Structure (SMILES),MIC (Enterobacter cloacae [1]; [40]),MIC (Escherichia coli [2]; [41]),MIC (Klebsiella pneumoniae [3]),MIC (Serratia marcescens; [42]),MIC (Staphylococcus aureus [4]; [43]),MIC (Enterobacter cloacae [5]; [40]),MIC (Enterococcus faecium),MIC (Escherichia coli [7]; [41]),MIC (Pseudomonas aeruginosa [8]; [44]),MIC (Streptococcus pneumoniae; [45]),MIC (Pseudomonas aeruginosa [9]; [44]),MIC (Klebsiella pneumoniae [10]; [46]),MIC (Staphylococcus aureus [11]; [43]),Dose (Monkey),RAP (Cavia porcellus [13]),MIC (Streptococcus pyogenes [14]; [47]),Dose ratio [15],Kb (Cavia porcellus [17]),also measured
CO/N=C(\C(=O)N[C@@H]1C(=O)N2C(C(=O)[O-])=C(C[n+]3cccc4ncccc43)CS[C@H]12)c1csc(N)n1,8 µg/mL,0.125 µg/mL,4 µg/mL,0.5 µg/mL,4 µg/mL,0.25 µg/mL,> 128 µg/mL,0.06 µg/mL,8 µg/mL,0.06 µg/mL,4 µg/mL,0.06 µg/mL,2 µg/mL,,,,,,MIC (Streptococcus pyogenes [6]): 0.03 µg/mL
CO/N=C(\C(=O)N[C@@H]1C(=O)N2C(C(=O)[O-])=C(C[n+]3cccc(CC(=O)O)c3)CS[C@H]12)c1csc(N)n1 (stereo in doubt; 17),,,,,,,,,,,,,,,,,,,MIC (Bacteria): 32 µg/mL
CC(C)(O/N=C(\C(=O)N[C@@H]1C(=O)N2C(C(=O)[O-])=C(C[n+]3ccccc3)CS[C@H]12)c1csc(N)n1)C(=O)O [CEFTAZIDIME],64 µg/mL,,1 µg/mL,0.5 µg/mL,,,> 128 µg/mL,,4 µg/mL,,2 µg/mL,,,64%,1,,,,half-life [12]: 0.933 h
CO/N=C(\C(=O)N[C@@H]1C(=O)N2C(C(=O)[O-])=C(C[n+]3cccc4c3CCC4)CS[C@H]12)c1csc(N)n1 [CEFPIROME],0.5 µg/mL,0.03 µg/mL,4 µg/mL,0.125 µg/mL,1 µg/mL,0.06 µg/mL,8 µg/mL,0.015 µg/mL,8 µg/mL,0.015 µg/mL,2 µg/mL,0.015 µg/mL,1 µg/mL,61%,4,0.008 µg/mL,1.76,,half-life [16]: 1.13 h
CO/N=C(\C(=O)N[C@@H]1C(=O)N2C(C(=O)[O-])=C(C[n+]3ccc4nc(C)sc4c3)CS[C@H]12)c1csc(N)n1,16 µg/mL,,1 µg/mL,0.25 µg/mL,4 µg/mL,,128 µg/mL,,8 µg/mL,,8 µg/mL,,1 µg/mL,,5,0.015 µg/mL,,955 µM,
CO/N=C(\C(=O)N[C@@H]1C(=O)N2C(C(=O)[O-])=C(C[n+]3ccc4sc(C)nc4c3)CS[C@H]12)c1csc(N)n1,2 µg/mL,,2 µg/mL,0.125 µg/mL,2 µg/mL,,128 µg/mL,0.015 µg/mL,8 µg/mL,0.015 µg/mL,4 µg/mL,,2 µg/mL,,7,0.008 µg/mL,,603 µM,
CO/N=C(\C(=O)N[C@@H]1C(=O)N2C(C(=O)[O-])=C(C[n+]3cccc(CC(=O)O)c3)CS[C@H]12)c1csc(N)n1 (stereo in doubt; 6),,,,,,,,,,,,,,,,,,,MIC (Enterobacter cloacae [1]): >128 µg/mL; MIC (Escherichia coli [2]): 0.03 µg/mL; ED50 (Mus musculus [18]): 0.13 mg/kg; MIC (Serratia marcescens): 0.25 µg/mL; MIC (Staphylococcus aureus [4]): 4 µg/mL; MIC (Enterobacter cloacae [5]): 0.5 µg/mL; MIC (Streptococcus pyogenes [14]): 0.015 µg/mL; MIC (Escherichia coli [7]): 0.015 µg/mL; MIC (Pseudomonas aeruginosa [8]): 32 µg/mL; MIC (Streptococcus pneumoniae): 0.015 µg/mL; MIC (Pseudomonas aeruginosa [9]): 8 µg/mL; ED50 (Mus musculus [19]): 7.8 mg/kg; MIC (Klebsiella pneumoniae [10]): 0.015 µg/mL; MIC (Staphylococcus aureus [11]): 4 µg/mL; ED50 (Mus musculus [20]): > 50 mg/kg
CO/N=C(\C(=O)N[C@@H]1C(=O)N2C(C(=O)[O-])=C(C[n+]3ccccc3)CS[C@H]12)c1csc(N)n1,2 µg/mL,0.03 µg/mL,4 µg/mL,0.25 µg/mL,2 µg/mL,0.06 µg/mL,> 128 µg/mL,0.03 µg/mL,4 µg/mL,0.03 µg/mL,2 µg/mL,0.03 µg/mL,1 µg/mL,,9,0.03 µg/mL,3.04,490 µM,ED50 (Staphylococcus aureus [21]): 0.8 mg/kg; Percent of dose recovered in urine (Canis familiaris [22]): 94%; ED50 (Pseudomonas aeruginosa [23]): 14.4 mg/kg; MIC (Staphylococcus aureus [24]): 1 µg/mL; MIC (Escherichia coli [25]): 0.06 µg/mL; MIC (Pseudomonas aeruginosa [26]): 16 µg/mL; ED50 (Escherichia coli [27]): 0.07 mg/kg; half-life [28]: 1.67 h
CO/N=C(\C(=O)N[C@@H]1C(=O)N2C(C(=O)[O-])=C(C[n+]3ccc4ncn(C)c4c3)CS[C@H]12)c1csc(N)n1,8 µg/mL,,8 µg/mL,0.125 µg/mL,2 µg/mL,0.125 µg/mL,128 µg/mL,,8 µg/mL,,2 µg/mL,,2 µg/mL,52%,1,0.008 µg/mL,,,half-life [29]: 1.17 h; half-life [30]: 1.27 h; half-life [16]: 1.08 h
CO/N=C(\C(=O)N[C@@H]1C(=O)N2C(C(=O)[O-])=C(C[n+]3ccc4sccc4c3)CS[C@H]12)c1csc(N)n1,4 µg/mL,0.03 µg/mL,2 µg/mL,0.125 µg/mL,2 µg/mL,0.06 µg/mL,> 128 µg/mL,0.015 µg/mL,4 µg/mL,0.015 µg/mL,2 µg/mL,0.015 µg/mL,1 µg/mL,,100,< 0.008 µg/mL,23.67,43.7 µM,ED50 (Staphylococcus aureus [21]): 0.4 mg/kg; Hydrolysis rate (Enterobacter cloacae [31]): 0.6; Hydrolysis rate (Klebsiella pneumoniae [32]): 3.4; ED50 (Pseudomonas aeruginosa [23]): 6.3 mg/kg; MIC (Staphylococcus aureus [24]): 1 µg/mL; Dose (Canis familiaris [33]): 55%; half-life [34]: 1.75 h; MIC (Escherichia coli [25]): < 0.008 µg/mL; MIC (Pseudomonas aeruginosa [26]): 2 µg/mL; Hydrolysis rate (Escherichia coli [35]): 0.3; Hydrolysis rate (Staphylococcus aureus [36]): 7.8; ED50 (Escherichia coli [27]): 0.02 mg/kg; half-life [37]: 1.5 h; Hydrolysis rate (Pseudomonas aeruginosa [38]): 0.3; Dose (Canis familiaris [39]): 58%
